ChEMBL document CHEMBL1143377, “Design, synthesis, and evaluation of potent, nonpeptidic mimetics of second mitochondria-derived activator of caspases” (J Med Chem, 2009)

Legend:
[1] = tested on: MDA-MB-231; assay: Induction of apoptosis in human MDA-MB-231 cells assessed as increase in caspase 8 activation after 24 hrs by Western blotting; assay type: functional, cell-based
How it was run: (§1)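 MDA-MB-231 breast cancer cells were exposed to Smac mimetics for 24 hours. Cell proteins were then probed on Western blots with specific antibodies against cIAP-1, XIAP, cleaved caspase-8, pro- and cleaved caspase-3, and cleaved PARP. GAPDH served as the loading control.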

[2] = tested on: MDA-MB-231; assay: Induction of apoptosis in human MDA-MB-231 cells assessed as PARP cleavage after 24 hrs by Western blotting; assay type: functional, cell-based; how it was run: as §1
[3] = tested on: MDA-MB-231; assay: Induction of cIAP1 degradation in human MDA-MB-231 cells after 24 hrs by Western blotting; assay type: functional, cell-based; how it was run: as §1
[4] = tested on: MDA-MB-231; assay: Induction of apoptosis in human MDA-MB-231 cells assessed as increase in caspase 3 activation after 24 hrs by Western blotting; assay type: functional, cell-based; how it was run: as §1
[5] = tested on: MDA-MB-231; assay: cells; conditions: Homo sapiens, MDA-MB-231, 96 h

SMILES | Activity [1] | Activity [2] | Activity [3] | Activity [4] | IC50 [5] [nM]
CN[C@@H](C)C(=O)N[C@H]1CCCC[C@H]2CC[C@@H](C(=O)NC(c3ccccc3)c3ccccc3)N2C1=O | Dose-dependent effect | Dose-dependent effect | Dose-dependent effect | Dose-dependent effect | 259
CN[C@@H](C)C(=O)N[C@H]1CCCC[C@H]2CC[C@@H](C(=O)N[C@@H]3CCCc4ccccc43)N2C1=O | Dose-dependent effect | Dose-dependent effect | Dose-dependent effect | Dose-dependent effect | 
CN[C@@H](C)C(=O)N[C@H]1CCCC[C@H]2[C@@H](Cc3ccccc3)C[C@@H](C(=O)N[C@@H]3CCCc4ccccc43)N2C1=O | Dose-dependent effect | Dose-dependent effect | Dose-dependent effect | Dose-dependent effect | 
CN[C@@H](C)C(=O)N[C@H]1C/C=C\C[C@H]2[C@@H](Cc3ccccc3)C[C@@H](C(=O)N[C@@H]3CCCc4ccccc43)N2C1=O |  |  |  |  | 26
